Here are results for two compounds from ChEMBL document CHEMBL4825663 (J Med Chem, 2021).

Bounds are passed on as bounds.

Data set [1] has as its target T1, Solute carrier organic anion transporter family member 1B1 (Homo sapiens, UniProt Q9Y6L6).
T1 sequence (Q9Y6L6 whole entry): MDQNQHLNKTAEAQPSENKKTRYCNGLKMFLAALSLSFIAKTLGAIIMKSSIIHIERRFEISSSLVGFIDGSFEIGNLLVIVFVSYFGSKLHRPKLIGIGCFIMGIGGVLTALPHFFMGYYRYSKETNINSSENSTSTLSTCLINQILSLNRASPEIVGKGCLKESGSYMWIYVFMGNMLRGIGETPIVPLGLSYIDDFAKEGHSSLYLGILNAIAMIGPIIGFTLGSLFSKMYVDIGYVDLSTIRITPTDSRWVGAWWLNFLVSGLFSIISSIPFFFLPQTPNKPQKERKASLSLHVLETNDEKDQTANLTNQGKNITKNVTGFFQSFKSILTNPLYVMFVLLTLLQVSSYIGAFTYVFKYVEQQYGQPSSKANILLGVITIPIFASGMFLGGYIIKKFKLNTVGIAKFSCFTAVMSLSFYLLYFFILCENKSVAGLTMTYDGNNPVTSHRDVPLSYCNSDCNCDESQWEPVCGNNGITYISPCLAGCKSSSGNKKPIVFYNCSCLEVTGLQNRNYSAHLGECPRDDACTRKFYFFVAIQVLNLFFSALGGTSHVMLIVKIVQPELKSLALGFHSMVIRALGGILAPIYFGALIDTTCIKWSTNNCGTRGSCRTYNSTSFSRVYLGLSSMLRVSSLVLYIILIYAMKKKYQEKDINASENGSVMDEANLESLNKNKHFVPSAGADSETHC
The experiment in a line: Inhibition of human OATP1B1 assessed as reduction in intracellular probe substrate accumulation upto 100 uM by microplate scintillation counter analysis relative to control. The data set is classed as cell-based. The gist of the method: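 Cellular uptake-inhibition assays used Chinese hamster ovary, HEK293 or MDCKII cells stably expressing the respective human SLC transporter, run alongside the corresponding control cells. Inhibitor was tested at concentrations up to 100 μM.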

Data set [2] can be described thus: AUClast in Sprague-Dawley rat at 3 mg/kg, iv measured upto 48 hrs by LC-MS/MS analysis. In kind it is ADME, organism-based. On the set-up: route intravenous, dose 3 mg/kg, time <=48. The following applies: in vivo. The method, boiled down: (§1)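 Single dose in male Sprague-Dawley rats and male Beagle dogs (n = 3 per species), given 3 mg/kg IV or 10 mg/kg PO. Plasma was sampled to derive Cmax, Tmax, T1/2 and AUClast by each route. Oral bioavailability (F) was calculated from the PO and IV AUClast.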

The nature of data set [3]: AUClast in Beagle dog at 10 mg/kg, po measured upto 48 hrs by LC-MS/MS analysis. The data set is classed as ADME, organism-based, Canis lupus familiaris. The conditions noted are these: in vivo. On the set-up: route oral, dose 10 mg/kg, time <=48. The gist of the method:
as §1

The nature of data set [4]: Toxicity in Sprague-Dawley rat assessed as enlargement of mesenteric lymph nodes at >= 50 mg/kg, po and measured after 4 to 13 weeks. The data set is classed as organism-based, Mesenteric lymph node. The following applies: in vivo, time 4-13 weeks.
Data set [5] can be described thus: Toxicity in Beagle dog assessed as enlargement of lymph nodes at >= 100 mg/kg, po and measured after 13 weeks. The data set is classed as organism-based, Canis lupus familiaris. The following applies: in vivo, 2184 h.
Data set [6] is described as follows: Drug distribution in Sprague-Dawley rat brain. In kind it is ADME, tissue-based. The following applies: in vivo.
A short description of data set [7]: Drug distribution in Sprague-Dawley rat liver at 20 mg/kg, po measured upto 168 hrs in presence of 10 mg/kg encequidar by LC-MS/MS analysis. The conditions noted are these: in vivo. The data set is classed as ADME, organism-based.
A short description of data set [8]: Drug metabolism in dog plasma assessed as metabolic ratio of 3-p-hydroxypaclitaxel at 6 mg/kg, po in presence of 3 mg/kg encequidar. The conditions noted are these: in vivo. The data set is classed as ADME, organism-based, Canis lupus familiaris.
The nature of data set [9]: Drug excretion in Sprague-Dawley rat bile at 20 mg/kg, po in presence of 10 mg/kg encequidar. In kind it is ADME, organism-based. The conditions noted are these: in vivo.
Another data set is described as follows: in vivo. The following applies: Sprague-Dawley, rat, po, 20 mg/kg.

For `COc1cc2c(cc1OC)CN(CCc1ccc(-n3nnc(-c4cc(OC)c(OC)cc4NC(=O)c4cc(=O)c5ccccc5o4)n3)cc1)CC2`, in data set [1], the “inhibition (INH)” value was less than 50%. In addition, the AUC(0-t) at 48 h is 619 ng·h/mL in data set [2] and 724 ng·h/mL in [3]. The Activity entry in data set [4] and in data set [5] was “Toxic” each time. Further, the Drug uptake entry in data set [6] was “Not Active”.
For `CC(=O)O[C@H]1C(=O)[C@@]2(C)[C@H]([C@H](OC(=O)c3ccccc3)[C@]3(O)C[C@H](OC(=O)[C@H](O)[C@@H](NC(=O)c4ccccc4)c4ccccc4)C(C)=C1C3(C)C)[C@]1(OC(C)=O)CO[C@@H]1C[C@@H]2O` [PACLITAXEL], in data set [7], the Drug uptake result was “Active”. The Ratio in data set [8] was 0.01. For the same compound, in data set [9], the Drug excretion entry is “Metabolite_Detected”. Also, in “in vivo”, the half-life at 24 h is 6.8 h.
